# In the library only some 2.1% were active in any assay of this set; here they are far more common.
# ARNT TACC3 PPI: disruptors of ARNT/TACC3 protein interaction, primary screen, biochemical, AlphaScreen, single concentration | Transforming acidic coiled-coil-containing protein 3 (Homo sapiens), Q9Y6A5 | AlphaScreen His-ARNT PAS-B/GST-TACC3 binding, luminescence; TACC3 fragment carries E629A point mutation | inhibition, % at 9.99 µM | 390,000 compounds, 0.66% hits;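 active means mean inhibition of replicates at least 50% and at least half of replicates each reaching 50%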;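 further: 0% = complete ARNT plus TACC3 wells and 100% = ARNT alone without TACC3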
# RTF Ca sens inh: cardiac RTF calcium sensitivity inhibitors, primary screen, biochemical, IANBD-TnC fluorescence, EC70 calcium. inhibition, % at 7.15 µM. AID 493244, 2011. 340,000 compounds, 0.12% hits. IANBD-labeled cardiac RTF, Ca2+ fluorescence. Troponin I, cardiac muscle (Homo sapiens) + Troponin T, cardiac muscle (Homo sapiens) + …;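 active means inhibition above the mean inhibition of all tested compounds plus 3 SD, cut at about 17% in these data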;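 further: assay run at fixed EC70 calcium of 1.6 mM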
# Efflux pump mplx: inhibitors of Candida efflux pumps in yeast, primary screen, S. cerevisiae, Nile Red, multiplex; S. cerevisiae Candida pump triplex; inhibition, % at 10 µM; 330,000 compounds, 0.44% hits; AID 485275, 2010;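 active means plate passing quality check with inhibition over a set limit, or well fluorescence over plate mean plus 4 SD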;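 further: Nile Red retained in pooled yeast measured as flow cytometry median fluorescence; 0% = buffer negative control and 100% = Enniatin B positive control; higher means more Nile Red kept so more efflux inhibition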
# RTF Ca sens act: cardiac RTF calcium sensitivity activators, primary screen, biochemical, IANBD-TnC fluorescence, EC20 calcium. IANBD-labeled TnC RTF fluorescence at EC20 calcium; 0% EC20 calcium, 100% full calcium. activation, % at 7.2 µM. 340,000 compounds, 0.24% hits. AID 493008, 2010;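 active means activation above the mean over all tested compounds plus 3 SD, cut at about 30% in these data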;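 further: rise in fluorescence read as greater calcium sensitivity of cardiac thin filaments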
# UCH37 inh: inhibitors of human UCH37 deubiquitinase, primary screen, biochemical, Ub-AMC cleavage, fluorescence | purified proteasome/UCH37 | Ubiquitin carboxyl-terminal hydrolase isozyme L5 (Homo sapiens), Q9Y5K5 | inhibition, % (no concentration beside the values) | 330,000 compounds, 0.33% hits;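 active means mean inhibition over replicate wells above about 20%, limit read from the data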;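 further: 0% = compound-free wells with enzyme and 100% = wells lacking proteasome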
# Target sequence (Q9Y5K5 whole entry, looked up): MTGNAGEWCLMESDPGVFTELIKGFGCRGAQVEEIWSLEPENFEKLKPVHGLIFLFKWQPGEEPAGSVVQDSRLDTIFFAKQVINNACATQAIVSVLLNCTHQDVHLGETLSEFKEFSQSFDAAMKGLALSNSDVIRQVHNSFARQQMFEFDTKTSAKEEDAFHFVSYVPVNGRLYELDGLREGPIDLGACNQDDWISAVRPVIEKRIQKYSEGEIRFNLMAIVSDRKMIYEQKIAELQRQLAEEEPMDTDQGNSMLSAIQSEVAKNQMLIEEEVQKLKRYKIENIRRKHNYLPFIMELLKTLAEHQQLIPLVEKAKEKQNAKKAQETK
#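 Material: human UCH37 enzyme supplied as purified proteasome complex / Amount: 0.15 nM proteasome as dispensed / Buffer or medium: pH 7.4 Tris-HCl (50 mM) with ovalbumin, ATP-MgCl2, DTT / Times: preincubation 30 min, reaction 25 min, room temperature / Technique: AMC fluorescence from Ub-AMC cleavage, excitation 355 nm, emission 460 nm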
# Mot1-301 SUMO: yeast Mot1-301 growth rescue at high temperature, primary screen, SUMOylation pathway inhibitor project, S. cerevisiae, ATP luminescence, 38.5C; growth rescue, % at 18.8 µM; 320,000 compounds, 1% hits; AID 2716, 2010; S. cerevisiae Mot1-301 growth rescue; percent above DMSO median, 100 means doubled;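 active means every valid replicate shows activation above 250% relative to neutral control wells; inactive means the rest, any valid replicate at or below 250%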;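 further: OY570 slx delta 5 strain wells were the positive control but not used for scaling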
# ARNT Alpha ctr-1: AlphaScreen signal interference compounds, dose response, artefact control for ARNT-TACC3 interaction inhibitor project, biochemical, luminescence, cherry-pick; shares compounds with ARNT TACC3 PPI; His-ARNT PASB-GST AlphaScreen artifact counter-screen; AC50, µM (highest dose often 68 µM), for the others: at the highest dose activity change, negative = signal decrease; 1,200 compounds, 50% hits; AID 651705, 2012;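 active means every separate test run was called active for a drop in luminescence, with AC50 within twice the top valid dose, actives reach about 71 µM in these data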
# ARNT Alpha ctr-2: AlphaScreen signal interference by compounds, dose response, artefact control for ARNT/TACC3 disruptor project, biochemical, dual-tagged ARNT, dry powder. shares compounds with ARNT TACC3 PPI. Dual-tagged His-ARNT PASB-GST AlphaScreen artifact counter-screen. AC50, µM. 45 compounds, 70% hits;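 active means luminescence drop, with half-maximal potency fitted within twice the sample's top valid dose, cut at about 70 µM in these data; inactive means the rest, including signal moving the wrong way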
# Starred values were filed as active, the others as inactive; x = not tested or not shown; [ ] = another dose, or the depositor's remark.
SMILES,ARNT TACC3 PPI,RTF Ca sens inh,Efflux pump mplx,RTF Ca sens act,UCH37 inh,Mot1-301 SUMO,ARNT Alpha ctr-1,others
O=C(COc1ccc(C=NNC(=O)c2ccccc2)cc1)Nc1ccc([N+](=O)[O-])cc1,x,x,x,x,3,x,x,
O=[N+]([O-])c1ccc(Cl)c(C=NN2CCN(c3ccccc3)CC2)c1,x,x,x,x,1,x,x,
CC(C)(C)NS(=O)(=O)c1ccc(-c2csnn2)s1,5,-13,0,-1,1,5,x,
O=[N+]([O-])c1cc(Br)c(O)c(C=NNc2nc3ccccc3s2)c1,x,x,x,x,3,x,x,
COc1ccccc1C(=O)Nc1nnc(S(=O)(=O)N2CCCCC2)s1,31,-3,0,-3,1,-17,x,
O=C(NN=Cc1cccnc1)c1ccccc1Cl,x,x,x,x,1,x,x,
C[C@@H]1CN([C@@H](C)CO)C(=O)Cc2cc(NC(=O)Nc3cccc4ccccc34)ccc2O[C@H]1CN(C)Cc1ccc(Oc2ccccc2)cc1,72*,x,x,x,x,x,14µM*,
Cc1cccc(NC(=O)CSc2ccc(-c3ccccn3)nn2)c1C,55*,1,0,1,4,-11,30µM*,ARNT Alpha ctr-2=23*
Oc1c(C(Nc2cccc(C(F)(F)F)c2)c2ccncc2)ccc2cccnc12 (centres undefined),53*,11,0,-1,2,-15,4.1µM*,
O=C(Nc1nc(-c2ccccn2)cs1)c1ccc(Cl)s1,59*,1,0,0,-9,42,28µM*,
Cc1ccccc1Nc1nnc(SCC(=O)NC(=O)NCc2ccco2)s1,62*,-3,0,-4,3,-9,-12%,
CCOc1ccc(N(CC(=O)Nc2ccc(OC)cc2OC)S(=O)(=O)c2c(C)[nH]c(=O)[nH]c2=O)cc1,58*,-2,0,-3,5,9,10µM*,
O=C(C1CC1)N1CCc2cc(Br)cc(S(=O)(=O)NCCN3CCOCC3)c21,-2,-11,0,5,-2,-1,x,
CN1C(=O)c2ccc(N3CCCC3)cc2C1=O,-16,-13,0,3,-5,-24,x,
CC1CCN(S(=O)(=O)c2ccc(C(=O)Nc3nnc(C4CC4)o3)cc2)CC1,43,1,0,-1,0,-28,x,ARNT Alpha ctr-2=>136
CC1CC(C)CN(S(=O)(=O)c2ccc(C(=O)Nc3nnc(C4=COCCO4)o3)cc2)C1 (centres undefined),x,x,x,x,x,x,x,ARNT Alpha ctr-2=>136
Cc1ccccc1C(=O)Nc1nnc(-c2ccco2)o1,62*,2,0,6,5,x,-33%,
COc1ccc2nc(/N=C/c3c(C)[nH]n(-c4ccc(C)cc4)c3=O)sc2c1,55*,4,0,1,x,-14,-37%,
CCOc1ccc(Nc2cc3n(c(=O)n2)CCc2cc(OC)c(OC)cc2-3)cc1,43*,-8,0,-2,8,3,-16%,
COc1cccc(OC)c1C(=O)Nc1sc2c(c1C(N)=O)CCN(Cc1ccccc1)C2,2,-9,0,2,-10,0,x,
COc1cccc(CNC(=O)CSc2ccc(-c3ccccn3)nn2)c1,66*,11,0,-2,1,336,61µM*,
O=C(N[C@H]1CC[C@@H](CCn2cc(-c3ccccn3)nn2)O[C@@H]1CO)c1ccc(F)cc1,112*,x,x,x,x,x,45µM*,
O=C(C[C@@H]1CC[C@@H](NC(=O)c2ccccc2)[C@H](CO)O1)Nc1ccc(-c2ccccc2)cc1,54*,x,x,x,x,x,-8%[42 µM],

# Assay outcomes deposited in PubChem by several laboratories.
